Laboratory results: ChEMBL document CHEMBL1933013, “Synthesis, SAR, and preliminary mechanistic evaluation of novel antiproliferative N⁶,5'-bis-ureido- and 5'-carbamoyl-N⁶-ureidoadenosine derivatives” (Bioorg Med Chem, 2012)
Values after ≈ are worked out from the molar mass of the structure shown. Active and inactive are the calls of the source. The rule behind the calls is not given here.

Tests used:
[1] = target: T1, Bone morphogenetic protein receptor type-1B (Homo sapiens, UniProt O00238); assay: Inhibition of BMPR1B at 10 uM after 1 hr by competitive binding assay
T1 sequence (O00238 whole entry): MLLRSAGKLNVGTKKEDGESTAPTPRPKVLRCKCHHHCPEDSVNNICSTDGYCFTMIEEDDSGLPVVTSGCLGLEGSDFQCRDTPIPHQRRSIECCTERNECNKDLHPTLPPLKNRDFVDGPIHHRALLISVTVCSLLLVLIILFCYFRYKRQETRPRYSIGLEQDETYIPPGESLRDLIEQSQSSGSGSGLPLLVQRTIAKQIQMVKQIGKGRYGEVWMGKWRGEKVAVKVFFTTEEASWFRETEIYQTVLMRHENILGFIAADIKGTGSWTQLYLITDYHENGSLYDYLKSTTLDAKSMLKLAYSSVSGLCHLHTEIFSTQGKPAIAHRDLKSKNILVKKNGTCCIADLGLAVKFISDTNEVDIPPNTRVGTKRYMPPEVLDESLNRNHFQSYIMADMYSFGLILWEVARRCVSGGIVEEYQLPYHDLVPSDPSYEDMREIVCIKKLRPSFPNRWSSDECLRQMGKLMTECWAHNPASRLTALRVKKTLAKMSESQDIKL
Summary of the method: (§1)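 Single-dose competitive binding at 10 μM against immobilized ATP-site ligands (DiscoveRx): phage-tagged or HEK-293-expressed DNA-tagged kinase with ligand-loaded streptavidin magnetic beads in 20% SeaBlock, 0.17× PBS, 0.05% Tween 20, 6 mM DTT, 1 h room temperature with shaking. Beads washed, eluted with 0.5 μM free ligand for 30 min; bound kinase quantified by qPCR as % binding inhibition.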

[2] = target: Myosin light chain kinase (Homo sapiens) (UniProt Q32MK0); assay: Inhibition of MYLK3 at 10 uM after 1 hr by competitive binding assay; summary of the method: as §1
[3] = target: Serine/threonine-protein kinase DCLK1 (Homo sapiens) (UniProt O15075); assay: Inhibition of DCLK1 at 10 uM after 1 hr by competitive binding assay; summary of the method: as §1
[4] = target: NT-3 growth factor receptor (Homo sapiens) (UniProt Q16288); assay: Inhibition of NTRK3 at 10 uM after 1 hr by competitive binding assay; summary of the method: as §1
[5] = target: Myosin light chain kinase family member 4 (Homo sapiens) (UniProt Q86YV6); assay: Inhibition of MYLK4 at 10 uM after 1 hr by competitive binding assay; summary of the method: as §1
Myosin light chain kinase family member 4 (Homo sapiens), sequence (Q86YV6 whole entry): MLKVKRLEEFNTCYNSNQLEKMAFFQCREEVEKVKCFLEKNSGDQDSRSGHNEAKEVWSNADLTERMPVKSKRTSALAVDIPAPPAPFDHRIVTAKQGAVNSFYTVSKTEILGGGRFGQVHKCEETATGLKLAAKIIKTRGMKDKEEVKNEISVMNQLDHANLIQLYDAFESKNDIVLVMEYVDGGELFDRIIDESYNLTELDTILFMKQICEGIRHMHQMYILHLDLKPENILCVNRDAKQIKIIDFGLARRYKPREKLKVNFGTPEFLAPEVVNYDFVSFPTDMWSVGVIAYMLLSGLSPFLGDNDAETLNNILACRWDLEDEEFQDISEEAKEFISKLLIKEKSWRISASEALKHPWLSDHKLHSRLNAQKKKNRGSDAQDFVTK

[6] = target: Protein kinase C epsilon type (Homo sapiens) (UniProt Q02156); assay: Inhibition of PRKCE at 10 uM after 1 hr by competitive binding assay; summary of the method: as §1
Protein kinase C epsilon type (Homo sapiens), sequence (Q02156 whole entry): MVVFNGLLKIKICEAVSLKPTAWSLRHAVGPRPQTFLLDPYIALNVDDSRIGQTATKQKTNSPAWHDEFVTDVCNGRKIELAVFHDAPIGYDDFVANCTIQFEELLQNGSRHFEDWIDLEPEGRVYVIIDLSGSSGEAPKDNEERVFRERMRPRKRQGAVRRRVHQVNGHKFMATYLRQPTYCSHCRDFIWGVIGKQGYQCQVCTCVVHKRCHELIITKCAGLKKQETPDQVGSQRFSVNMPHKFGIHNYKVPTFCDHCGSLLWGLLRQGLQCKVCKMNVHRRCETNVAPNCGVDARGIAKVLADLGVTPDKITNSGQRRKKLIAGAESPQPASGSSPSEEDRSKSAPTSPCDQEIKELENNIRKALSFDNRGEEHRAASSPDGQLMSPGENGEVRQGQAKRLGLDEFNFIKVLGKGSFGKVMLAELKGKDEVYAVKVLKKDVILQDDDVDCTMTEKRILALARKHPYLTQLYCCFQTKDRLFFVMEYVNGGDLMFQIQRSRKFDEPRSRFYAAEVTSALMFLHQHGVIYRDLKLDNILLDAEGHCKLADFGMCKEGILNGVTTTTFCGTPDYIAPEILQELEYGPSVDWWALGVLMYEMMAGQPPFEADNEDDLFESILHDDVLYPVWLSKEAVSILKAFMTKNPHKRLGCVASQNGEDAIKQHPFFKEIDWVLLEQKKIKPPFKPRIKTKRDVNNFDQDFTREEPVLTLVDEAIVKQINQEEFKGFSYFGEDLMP

[7] = target: Mitogen-activated protein kinase 11 (Homo sapiens) (UniProt Q15759); assay: Inhibition of MAPK11 at 10 uM after 1 hr by competitive binding assay; summary of the method: as §1
[8] = target: MAP kinase-interacting serine/threonine-protein kinase 2 (Homo sapiens) (UniProt Q9HBH9); assay: Inhibition of MKNK2 at 10 uM after 1 hr by competitive binding assay; summary of the method: as §1
MAP kinase-interacting serine/threonine-protein kinase 2 (Homo sapiens), sequence (Q9HBH9 whole entry, looked up): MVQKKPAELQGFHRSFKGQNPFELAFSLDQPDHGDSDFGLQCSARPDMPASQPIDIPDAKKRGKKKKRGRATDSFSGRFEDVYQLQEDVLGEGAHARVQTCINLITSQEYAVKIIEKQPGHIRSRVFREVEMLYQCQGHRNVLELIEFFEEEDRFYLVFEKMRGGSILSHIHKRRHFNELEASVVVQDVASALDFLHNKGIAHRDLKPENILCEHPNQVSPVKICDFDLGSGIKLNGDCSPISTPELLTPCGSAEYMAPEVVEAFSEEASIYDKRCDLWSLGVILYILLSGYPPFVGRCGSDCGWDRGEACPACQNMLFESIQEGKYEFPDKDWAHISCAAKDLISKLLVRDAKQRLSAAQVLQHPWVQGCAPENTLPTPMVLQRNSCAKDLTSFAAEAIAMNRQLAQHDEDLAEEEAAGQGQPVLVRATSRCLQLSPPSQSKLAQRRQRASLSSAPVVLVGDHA

[9] = target: Tyrosine-protein kinase Tec (Homo sapiens) (UniProt P42680); assay: Inhibition of TEC at 10 uM after 1 hr by competitive binding assay; summary of the method: as §1
Tyrosine-protein kinase Tec (Homo sapiens), sequence (P42680 whole entry): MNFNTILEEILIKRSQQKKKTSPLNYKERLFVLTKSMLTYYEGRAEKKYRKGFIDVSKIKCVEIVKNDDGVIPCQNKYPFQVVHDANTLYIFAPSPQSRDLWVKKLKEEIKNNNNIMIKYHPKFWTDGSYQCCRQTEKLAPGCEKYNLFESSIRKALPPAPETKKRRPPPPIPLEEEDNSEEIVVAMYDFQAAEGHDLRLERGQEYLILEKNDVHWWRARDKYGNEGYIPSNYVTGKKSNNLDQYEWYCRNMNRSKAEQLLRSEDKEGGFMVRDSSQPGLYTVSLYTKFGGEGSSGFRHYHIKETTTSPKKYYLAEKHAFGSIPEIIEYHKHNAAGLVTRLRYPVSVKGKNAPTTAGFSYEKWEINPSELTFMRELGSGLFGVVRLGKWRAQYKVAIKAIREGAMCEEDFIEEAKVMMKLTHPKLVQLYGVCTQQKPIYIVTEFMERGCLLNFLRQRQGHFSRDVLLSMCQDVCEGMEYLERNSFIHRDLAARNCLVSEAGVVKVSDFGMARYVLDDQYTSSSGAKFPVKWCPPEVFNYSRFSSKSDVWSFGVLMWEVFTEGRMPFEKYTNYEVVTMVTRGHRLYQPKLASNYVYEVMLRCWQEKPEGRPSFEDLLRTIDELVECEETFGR

[10] = target: Receptor tyrosine-protein kinase erbB-2 (Homo sapiens) (UniProt P04626); assay: Inhibition of ErbB2 at 10 uM after 1 hr by competitive binding assay; summary of the method: as §1
[11] = target: Receptor-type tyrosine-protein kinase FLT3 (Homo sapiens) (UniProt P36888); assay: Inhibition of FLT-3 kinase at 10 uM after 1 hr by competitive binding assay; summary of the method: as §1
[12] = target: Serine/threonine-protein kinase Nek2 (Homo sapiens) (UniProt P51955); assay: Inhibition of NEK2 at 10 uM after 1 hr by competitive binding assay; summary of the method: as §1
[13] = target: Tyrosine-protein kinase Blk (Homo sapiens) (UniProt P51451); assay: Inhibition of Blk at 10 uM after 1 hr by competitive binding assay; summary of the method: as §1
[14] = target: Epidermal growth factor receptor (Homo sapiens) (UniProt P00533); assay: Inhibition of EGFR at 10 uM after 1 hr by competitive binding assay; summary of the method: as §1
[15] = target: Tyrosine-protein kinase ABL1 (Homo sapiens) (UniProt P00519); assay: Inhibition of ABL1 at 10 uM after 1 hr by competitive binding assay; summary of the method: as §1
Tyrosine-protein kinase ABL1 (Homo sapiens), sequence (P00519 whole entry): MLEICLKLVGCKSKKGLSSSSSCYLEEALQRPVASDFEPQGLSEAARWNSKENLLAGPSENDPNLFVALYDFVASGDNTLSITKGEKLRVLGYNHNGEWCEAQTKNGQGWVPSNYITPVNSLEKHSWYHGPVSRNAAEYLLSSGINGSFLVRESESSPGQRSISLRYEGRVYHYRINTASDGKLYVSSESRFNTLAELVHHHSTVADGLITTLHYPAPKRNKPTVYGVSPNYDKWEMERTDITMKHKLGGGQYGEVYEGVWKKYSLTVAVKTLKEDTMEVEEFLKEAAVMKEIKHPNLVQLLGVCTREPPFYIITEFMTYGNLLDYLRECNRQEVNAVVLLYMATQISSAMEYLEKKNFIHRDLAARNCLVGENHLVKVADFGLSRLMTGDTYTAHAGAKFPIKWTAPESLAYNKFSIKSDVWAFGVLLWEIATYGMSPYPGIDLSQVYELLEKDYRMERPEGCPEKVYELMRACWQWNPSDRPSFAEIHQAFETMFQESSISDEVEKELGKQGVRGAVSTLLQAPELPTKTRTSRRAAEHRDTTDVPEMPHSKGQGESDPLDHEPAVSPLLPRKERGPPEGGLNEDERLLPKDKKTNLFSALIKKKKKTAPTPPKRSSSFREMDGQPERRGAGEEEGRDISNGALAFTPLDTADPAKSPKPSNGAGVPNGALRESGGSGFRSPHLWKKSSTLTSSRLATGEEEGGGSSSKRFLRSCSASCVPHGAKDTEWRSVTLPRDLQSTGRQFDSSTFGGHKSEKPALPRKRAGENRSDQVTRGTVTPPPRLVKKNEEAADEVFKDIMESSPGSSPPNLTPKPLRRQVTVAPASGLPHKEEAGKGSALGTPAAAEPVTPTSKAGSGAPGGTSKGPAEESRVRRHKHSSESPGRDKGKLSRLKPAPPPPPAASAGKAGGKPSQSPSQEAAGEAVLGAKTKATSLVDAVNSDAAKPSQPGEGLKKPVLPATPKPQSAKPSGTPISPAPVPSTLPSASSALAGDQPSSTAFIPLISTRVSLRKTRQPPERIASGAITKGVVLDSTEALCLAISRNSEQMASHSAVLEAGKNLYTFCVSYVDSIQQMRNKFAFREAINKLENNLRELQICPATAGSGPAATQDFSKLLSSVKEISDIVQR

[16] = target: Homeodomain-interacting protein kinase 1 (Homo sapiens) (UniProt Q86Z02); assay: Inhibition of HIPK1 at 10 uM after 1 hr by competitive binding assay; summary of the method: as §1
Homeodomain-interacting protein kinase 1 (Homo sapiens), sequence (Q86Z02 whole entry, looked up): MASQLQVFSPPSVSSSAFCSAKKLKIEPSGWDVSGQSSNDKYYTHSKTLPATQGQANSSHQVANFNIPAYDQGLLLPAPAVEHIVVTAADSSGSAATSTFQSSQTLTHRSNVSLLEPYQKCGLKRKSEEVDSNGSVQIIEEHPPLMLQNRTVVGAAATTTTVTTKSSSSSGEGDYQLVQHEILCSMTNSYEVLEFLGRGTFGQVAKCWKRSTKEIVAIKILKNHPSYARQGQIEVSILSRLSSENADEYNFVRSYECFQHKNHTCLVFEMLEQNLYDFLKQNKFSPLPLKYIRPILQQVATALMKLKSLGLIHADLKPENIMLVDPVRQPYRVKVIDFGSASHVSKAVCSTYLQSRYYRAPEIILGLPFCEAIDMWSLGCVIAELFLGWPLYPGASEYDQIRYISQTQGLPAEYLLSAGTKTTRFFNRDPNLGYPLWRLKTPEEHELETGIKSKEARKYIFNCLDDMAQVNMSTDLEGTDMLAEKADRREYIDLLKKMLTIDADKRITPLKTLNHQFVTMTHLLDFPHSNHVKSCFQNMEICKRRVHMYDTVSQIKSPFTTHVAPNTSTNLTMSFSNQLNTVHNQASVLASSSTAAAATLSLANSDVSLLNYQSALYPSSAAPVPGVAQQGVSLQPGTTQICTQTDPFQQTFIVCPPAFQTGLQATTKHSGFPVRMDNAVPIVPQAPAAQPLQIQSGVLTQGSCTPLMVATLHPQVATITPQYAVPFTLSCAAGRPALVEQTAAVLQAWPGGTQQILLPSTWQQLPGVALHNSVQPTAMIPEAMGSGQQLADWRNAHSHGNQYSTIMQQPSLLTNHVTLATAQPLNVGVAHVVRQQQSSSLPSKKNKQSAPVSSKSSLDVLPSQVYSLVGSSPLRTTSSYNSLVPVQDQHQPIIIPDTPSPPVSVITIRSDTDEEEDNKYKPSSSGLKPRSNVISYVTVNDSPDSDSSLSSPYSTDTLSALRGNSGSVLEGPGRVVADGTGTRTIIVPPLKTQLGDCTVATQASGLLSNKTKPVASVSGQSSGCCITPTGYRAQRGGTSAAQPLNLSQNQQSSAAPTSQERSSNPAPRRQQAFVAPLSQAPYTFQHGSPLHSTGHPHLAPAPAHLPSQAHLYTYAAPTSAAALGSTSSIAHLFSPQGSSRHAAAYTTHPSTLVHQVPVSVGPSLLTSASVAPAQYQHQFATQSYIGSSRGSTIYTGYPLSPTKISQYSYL

[17] = target: T1, Bone morphogenetic protein receptor type-1B; assay: Binding affinity to BMPR1B by multi dose competitive binding assay
[18] = system: L1210; assay: Antiproliferative activity against mouse L1210 cells after 48 hrs; assay type: functional, cell-based; conditions: L1210, 48 h
Summary of the method: (§2)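 Cells in growth medium grown with variable compound concentrations at 37 °C in humidified CO2-controlled atmosphere; incubation 48 h for L1210 and FM3A, 72 h for CEM, 96 h for HeLa. Cell number counted by Coulter counter; IC50 = concentration inhibiting proliferation by 50%.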

[19] = system: FM3A; assay: Antiproliferative activity against mouse FM3A cells after 48 hrs; assay type: functional, cell-based; summary of the method: as §2
[20] = system: CCRF-CEM; assay: Antiproliferative activity against human CEM cells after 72 hrs; assay type: cell-based; summary of the method: as §2
[21] = system: HeLa; assay: Antiproliferative activity against human HeLa cells after 96 hrs; assay type: functional, cell-based; summary of the method: as §2
[22] = target: T1, Bone morphogenetic protein receptor type-1B; assay: Binding affinity to BMPR1B at >30 uM by multi dose competitive binding assay
[23] = Antiproliferative activity against human NCI60 cells; assay type: functional, cell-based

Row | Structure (SMILES) | IC50 [18] [µg/mL] | IC50 [19] [µg/mL] | IC50 [20] [µg/mL] | IC50 [21] [µg/mL] | further results
1 | CNC(=O)NC[C@H]1O[C@@H](n2cnc3c(NC(=O)Nc4ccccc4)ncnc32)[C@H](O)[C@@H]1O |  |  |  |  | inhibition [1]: 45%; inhibition [2]: 43%; inhibition [3]: 41%; inhibition [4]: 40%; inhibition [5]: 38%; inhibition [6]: 38%; inhibition [7]: 37%; inhibition [8]: 37%; inhibition [9]: 37%; inhibition [10]: 35%; inhibition [11]: 33%; inhibition [12]: 33%; inhibition [13]: 32%; inhibition [14]: 31%; inhibition [15]: 30%; inhibition [16]: 30%; Kd [17]: 11.5 µM
2 | CNC(=O)OC[C@H]1O[C@@H](n2cnc3c(NC(=O)Nc4cccc(I)c4)ncnc32)[C@H](O[Si](C)(C)C(C)(C)C)[C@@H]1O[Si](C)(C)C(C)(C)C | > 200 | > 200 | > 200 | > 200 | 
3 | CNC(=O)OC[C@H]1O[C@@H](n2cnc3c(NC(=O)Nc4ccc([N+](=O)[O-])cc4)ncnc32)[C@H](O[Si](C)(C)C(C)(C)C)[C@@H]1O[Si](C)(C)C(C)(C)C | 7.7 (≈ 10.7 µM) | 24 (≈ 33.5 µM) | 15 (≈ 20.9 µM) | 1.5 (≈ 2.09 µM) | 
4 | CNC(=O)NC[C@H]1O[C@@H](n2cnc3c(NC(=O)Nc4ccc(Cl)cc4)ncnc32)[C@H](O[Si](C)(C)C(C)(C)C)[C@@H]1O[Si](C)(C)C(C)(C)C | 5.6 (≈ 7.94 µM) | 33 (≈ 46.8 µM) | 14 (≈ 19.8 µM) | 3.4 (≈ 4.82 µM) | 
5 | CNC(=O)OC[C@H]1O[C@@H](n2cnc3c(NC(=O)Nc4ccc(Cl)cc4)ncnc32)[C@H](O[Si](C)(C)C(C)(C)C)[C@@H]1O[Si](C)(C)C(C)(C)C | > 200 | > 200 | > 200 | > 200 | 
6 | CNC(=O)NC[C@H]1O[C@@H](n2cnc3c(NC(=O)Nc4ccccc4)ncnc32)[C@H](O[Si](C)(C)C(C)(C)C)[C@@H]1O[Si](C)(C)C(C)(C)C | 3.8 (≈ 5.66 µM) | 5.9 (≈ 8.79 µM) | 8.3 (≈ 12.4 µM) | 3.2 (≈ 4.77 µM) | Activity [22]: inactive; IC50 [23]: < 10 µM
7 | CNC(=O)NC[C@H]1O[C@@H](n2cnc3c(NC(=O)NC4CCCCC4)ncnc32)[C@H](O[Si](C)(C)C(C)(C)C)[C@@H]1O[Si](C)(C)C(C)(C)C | 20 (≈ 29.5 µM) | 8.4 (≈ 12.4 µM) | 5.2 (≈ 7.68 µM) | 11 (≈ 16.2 µM) | 
8 | CNC(=O)OC[C@H]1O[C@@H](n2cnc3c(NC(=O)Nc4ccc(I)cc4)ncnc32)[C@H](O[Si](C)(C)C(C)(C)C)[C@@H]1O[Si](C)(C)C(C)(C)C | > 200 | > 200 | ≥ 200 | 143 (≈ 179 µM) | 
9 | CNC(=O)OC[C@H]1O[C@@H](n2cnc3c(NC(=O)Nc4ccc(OC)cc4)ncnc32)[C@H](O[Si](C)(C)C(C)(C)C)[C@@H]1O[Si](C)(C)C(C)(C)C | > 200 | > 200 | > 200 | ≥ 200 | 
10 | CNC(=O)OC[C@H]1O[C@@H](n2cnc3c(NC(=O)Nc4ccccc4)ncnc32)[C@H](O[Si](C)(C)C(C)(C)C)[C@@H]1O[Si](C)(C)C(C)(C)C | 160 (≈ 238 µM) | > 200 | > 200 | ≥ 200 | 
11 | CNC(=O)NC[C@H]1O[C@@H](n2cnc3c(NC(=O)Nc4cccc(I)c4)ncnc32)[C@H](O[Si](C)(C)C(C)(C)C)[C@@H]1O[Si](C)(C)C(C)(C)C | 38 (≈ 47.7 µM) |  | 182 (≈ 228 µM) | 21 (≈ 26.4 µM) | 
